From ChEMBL document CHEMBL4351006, “A new exploration towards aminothiazolquinolone oximes as potentially multi-targeting antibacterial agents: Design, synthesis and evaluation acting on microbes, DNA, HSA and topoisomerase IV” (Eur J Med Chem, 2019)
≈ marks a conversion by molar mass, not a printed value. Calls of active or inactive are those of the source. No cut-off for these calls is given here.

Legend:
[1] = test system: Staphylococcus aureus; assay: Antibacterial activity against methicillin resistant Staphylococcus aureus N315 assessed as reduction in bacterial cell viability in presence of cefixime incubated for 24 hrs by two fold serial dilution method; type: functional; conditions: N315, 24 h
[2] = test system: Staphylococcus aureus; assay: Antibacterial activity against methicillin resistant Staphylococcus aureus assessed as change in drug resistance after 16 serial passages in presence of cefixime at 0.5 times of MIC incubated for 12 hrs by serial dilution method; type: functional, organism-based
[3] = test system: Candida albicans; assay: Antifungal activity against Candida albicans ATCC 90023 assessed as reduction in fungal cell viability incubated for 24 hrs by two fold serial dilution method; type: functional; conditions: ATCC 90023, 24 h
Method in brief: (§1)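 Broth two-fold serial dilution run to CLSI guidelines. Chloromycin, norfloxacin and fluconazole served as reference drugs.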

[4] = test system: Staphylococcus aureus; assay: Induction of membrane permeabilization in methicillin resistant Staphylococcus aureus assessed as increase in fluorescence intensity steady state at 12 times of MIC after 100 mins by propidium iodide staining based fluorescence microscopy; type: functional, organism-based
Method in brief: (§2)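 MRSA cells were treated with the compound and stained with propidium iodide, which enters cells with damaged membranes and fluoresces on binding DNA. Fluorescence intensity was followed over time against untreated bacteria.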

[5] = Cytotoxicity against human BEAS2B cells assessed as cell viability upto 139.52 uM incubated for 24 hrs by MTT assay relative to control; type: cell-based; conditions: BEAS-2B cells, read-out: Activity
Method in brief: (§3)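 MTT viability assay in A549 and BEAS-2B cells, with doxorubicin at 0.50 μM as positive control. Viability is plotted with standard deviation from three independent experiments.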

[6] = test system: Staphylococcus aureus; assay: Potency index, ratio of MIC of chloromycin to MIC of compound for antibacterial activity against methicillin resistant Staphylococcus aureus N315 assessed as reduction in bacterial cell viability incubated for 24 hrs by two fold serial dilution method; type: functional
[7] = molecular target: T1, Albumin (Homo sapiens, UniProt P02768); assay: Binding affinity to HSA assessed as Stern-Volmer quenching constant at 298 K by fluorescence spectroscopy; type: ADME; conditions: isolated protein
[8] = molecular target: T1, Albumin; assay: Binding affinity to HSA assessed as change in gibbs free energy at 298 K by Van't Hoff plot analysis; type: ADME; conditions: isolated protein
[9] = test system: Candida parapsilosis; assay: Antifungal activity against Candida parapsilosis ATCC 22019 assessed as reduction in fungal cell viability incubated for 24 hrs by two fold serial dilution method; conditions: Lodderomyces parapsilosis, ATCC 22019, 24 h
[10] = test system: Candida tropicalis; assay: Antifungal activity against Candida tropicalis assessed as reduction in fungal cell viability in presence of fluconazole incubated for 24 hrs by two fold serial dilution method
[11] = molecular target: T1, Albumin; assay: Binding affinity to HSA assessed as Stern-Volmer quenching constant at 310 K by fluorescence spectroscopy; type: ADME; conditions: isolated protein
[12] = molecular target: T1, Albumin; assay: Binding affinity to HSA assessed as change in gibbs free energy at 310 K by Van't Hoff plot analysis; type: ADME; conditions: isolated protein
[13] = molecular target: T1, Albumin; assay: Binding affinity to HSA assessed as change in gibbs free energy at 286 K by Van't Hoff plot analysis; type: ADME; conditions: isolated protein
[14] = test system: Calf thymus DNA; assay: Binding affinity to calf thymus DNA by UV-visible spectrophotometric method; type: nucleic-acid assay; conditions: Bos taurus
[15] = test system: Staphylococcus aureus; assay: Antibacterial activity against Staphylococcus aureus ATCC 25923 assessed as reduction in bacterial cell viability incubated for 24 hrs by two fold serial dilution method; type: functional; conditions: ATCC 25923, 24 h; method in brief: as §1
[16] = test system: Staphylococcus aureus; assay: Antibacterial activity against methicillin resistant Staphylococcus aureus N315 assessed as reduction in bacterial cell viability incubated for 24 hrs by two fold serial dilution method; type: functional; conditions: N315, 24 h
Method in brief: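 MIC by two-fold serial dilution following CLSI, with chloromycin and norfloxacin as reference drugs.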

[17] = test system: Candida albicans; assay: Antifungal activity against Candida albicans assessed as reduction in fungal cell viability incubated for 24 hrs by two fold serial dilution method; type: functional; method in brief: as §1
[18] = test system: Staphylococcus aureus; assay: Synergistic antibacterial activity against Staphylococcus aureus assessed as FICI in presence of cefixime incubated for 24 hrs by two fold serial dilution method; type: functional
[19] = test system: Staphylococcus aureus; assay: Antibacterial activity against Staphylococcus aureus ATCC 29213 assessed as reduction in bacterial cell viability incubated for 24 hrs by two fold serial dilution method; type: functional; conditions: ATCC 29213, 24 h; method in brief: as §1
[20] = molecular target: T1, Albumin; assay: Binding affinity to HSA assessed as binding constant at 310 K by fluorescence spectroscopy based Scatchard method; type: ADME; conditions: isolated protein
[21] = test system: Candida albicans; assay: Antifungal activity against Candida albicans assessed as reduction in fungal cell viability in presence of fluconazole incubated for 24 hrs by two fold serial dilution method
[22] = test system: Staphylococcus aureus; assay: Induction of membrane permeabilization in methicillin resistant Staphylococcus aureus assessed as increase in fluorescence intensity at 12 times of MIC incubated for 2 hr by propidium iodide staining based fluorescence microscopy; type: functional, organism-based; method in brief: as §2
[23] = test system: Staphylococcus aureus; assay: Potency index, ratio of MIC of norfloxacin to MIC of compound for antibacterial activity against methicillin resistant Staphylococcus aureus N315 assessed as reduction in bacterial cell viability incubated for 24 hrs by two fold serial dilution method; type: functional
[24] = test system: Candida tropicalis; assay: Antifungal activity against Candida tropicalis assessed as reduction in fungal cell viability incubated for 24 hrs by two fold serial dilution method; type: functional; method in brief: as §1
[25] = test system: Escherichia coli; assay: Antibacterial activity against Escherichia coli assessed as reduction in bacterial cell viability incubated for 24 hrs by two fold serial dilution method; type: functional; method in brief: as §1
[26] = test system: Enterococcus faecalis; assay: Antibacterial activity against Enterococcus faecalis assessed as reduction in bacterial cell viability incubated for 24 hrs by two fold serial dilution method; type: functional; method in brief: as §1
[27] = test system: Acinetobacter baumannii; assay: Antibacterial activity against Acinetobacter baumannii assessed as reduction in bacterial cell viability incubated for 24 hrs by two fold serial dilution method; type: functional; method in brief: as §1
[28] = test system: Pseudomonas aeruginosa; assay: Antibacterial activity against Pseudomonas aeruginosa assessed as reduction in bacterial cell viability incubated for 24 hrs by two fold serial dilution method; type: functional; method in brief: as §1
[29] = test system: Calf thymus DNA; assay: Competitive binding affinity to calf thymus DNA assessed as inhibition of binding of neutral red by UV-visible spectrophotometric method; type: nucleic-acid assay; conditions: Bos taurus
[30] = molecular target: T1, Albumin; assay: Binding affinity to HSA assessed as change in enthalpy at 298 K by Van't Hoff plot analysis; type: ADME; conditions: isolated protein
[31] = molecular target: T1, Albumin; assay: Binding affinity to HSA assessed as quenching constant at 286 K by fluorescence spectroscopy; type: ADME; conditions: isolated protein
[32] = test system: Klebsiella pneumoniae; assay: Antibacterial activity against Klebsiella pneumoniae assessed as reduction in bacterial cell viability in presence of cefixime incubated for 24 hrs by two fold serial dilution method; type: functional
[33] = test system: Staphylococcus aureus; assay: Antibacterial activity against methicillin resistant Staphylococcus aureus assessed as fold change after 16 serial passages at 0.5 times of MIC incubated for 12 hrs by sequential passaging method; type: functional
[34] = molecular target: T1, Albumin; assay: Binding affinity to HSA assessed as Stern-Volmer quenching constant at 286 K by fluorescence spectroscopy; type: ADME; conditions: isolated protein
[35] = molecular target: T1, Albumin; assay: Binding affinity to HSA assessed as binding constant at 286 K by fluorescence spectroscopy based Scatchard method; type: ADME; conditions: isolated protein
[36] = test system: Aspergillus fumigatus; assay: Antifungal activity against Aspergillus fumigatus assessed as reduction in fungal cell viability incubated for 24 hrs by two fold serial dilution method; type: functional; method in brief: as §1
[37] = test system: Escherichia coli; assay: Antibacterial activity against Escherichia coli ATCC 25922 assessed as reduction in bacterial cell viability incubated for 24 hrs by two fold serial dilution method; type: functional; conditions: ATCC 25922, 24 h; method in brief: as §1
[38] = test system: Staphylococcus aureus; assay: Antibacterial activity against Staphylococcus aureus assessed as reduction in bacterial cell viability in presence of cefixime incubated for 24 hrs by two fold serial dilution method; type: functional
[39] = test system: Klebsiella pneumoniae; assay: Synergistic antibacterial activity against Klebsiella pneumoniae assessed as FICI in presence of cefixime incubated for 24 hrs by two fold serial dilution method; type: functional
[40] = molecular target: T1, Albumin; assay: Binding affinity to HSA assessed as quenching constant at 310 K by fluorescence spectroscopy; type: ADME; conditions: isolated protein
[41] = molecular target: T1, Albumin; assay: Binding affinity to HSA assessed as quenching constant at 298 K by fluorescence spectroscopy; type: ADME; conditions: isolated protein
[42] = test system: Pseudomonas aeruginosa; assay: Antibacterial activity against Pseudomonas aeruginosa ATCC 27853 assessed as reduction in bacterial cell viability incubated for 24 hrs by two fold serial dilution method; type: functional; conditions: ATCC 27853, 24 h; method in brief: as §1
[43] = test system: Klebsiella pneumoniae; assay: Antibacterial activity against Klebsiella pneumoniae assessed as reduction in bacterial cell viability incubated for 24 hrs by two fold serial dilution method; type: functional; method in brief: as §1
[44] = molecular target: T1, Albumin; assay: Binding affinity to HSA assessed as change in entropy at 298 K by Van't Hoff plot analysis; type: ADME; conditions: isolated protein
[45] = test system: Staphylococcus aureus; assay: Antibacterial activity against Staphylococcus aureus assessed as reduction in bacterial cell viability incubated for 24 hrs by two fold serial dilution method; type: functional; method in brief: as §1
[46] = Cytotoxicity against human A549 cells assessed as cell viability upto 139.52 uM incubated for 24 hrs by MTT assay relative to control; type: cell-based; conditions: read-out: Activity; method in brief: as §3
[47] = test system: Candida tropicalis; assay: Synergistic antifungal activity against Candida tropicalis assessed as FICI in presence of fluconazole incubated for 24 hrs by two fold serial dilution method
[48] = molecular target: T1, Albumin; assay: Binding affinity to HSA assessed as binding constant at 298 K by fluorescence spectroscopy based Scatchard method; type: ADME; conditions: isolated protein
[49] = test system: Candida albicans; assay: Synergistic antifungal activity against Candida albicans assessed as FICI in presence of fluconazole incubated for 24 hrs by two fold serial dilution method
[50] = test system: Staphylococcus aureus; assay: Potentiation of cefixime-mediated antibacterial activity against methicillin resistant Staphylococcus aureus N315 assessed as cefixime MIC incubated for 24 hrs by two fold serial dilution method (reference value: 31.52 10^-3 mM); type: functional; conditions: N315, 24 h
[51] = test system: Candida albicans; assay: Potentiation of fluconazole-mediated antifungal activity against Candida albicans assessed as fluconazole MIC incubated for 24 hrs by two fold serial dilution method (reference value: 13.06 10^-3 mM); type: functional
[52] = test system: Candida tropicalis; assay: Potentiation of fluconazole-mediated antifungal activity against Candida tropicalis assessed as fluconazole MIC incubated for 24 hrs by two fold serial dilution method (reference value: 26.12 10^-3 mM); type: functional
[53] = test system: Klebsiella pneumoniae; assay: Potentiation of cefixime-mediated antibacterial activity against Klebsiella pneumoniae assessed as cefixime MIC incubated for 24 hrs by two fold serial dilution method (reference value: 15.76 10^-3 mM); type: functional
[54] = test system: Staphylococcus aureus; assay: Potentiation of cefixime-mediated antibacterial activity against Staphylococcus aureus assessed as cefixime MIC incubated for 24 hrs by two fold serial dilution method (reference value: 31.52 10^-3 mM); type: functional

T1 sequence (P02768 whole entry): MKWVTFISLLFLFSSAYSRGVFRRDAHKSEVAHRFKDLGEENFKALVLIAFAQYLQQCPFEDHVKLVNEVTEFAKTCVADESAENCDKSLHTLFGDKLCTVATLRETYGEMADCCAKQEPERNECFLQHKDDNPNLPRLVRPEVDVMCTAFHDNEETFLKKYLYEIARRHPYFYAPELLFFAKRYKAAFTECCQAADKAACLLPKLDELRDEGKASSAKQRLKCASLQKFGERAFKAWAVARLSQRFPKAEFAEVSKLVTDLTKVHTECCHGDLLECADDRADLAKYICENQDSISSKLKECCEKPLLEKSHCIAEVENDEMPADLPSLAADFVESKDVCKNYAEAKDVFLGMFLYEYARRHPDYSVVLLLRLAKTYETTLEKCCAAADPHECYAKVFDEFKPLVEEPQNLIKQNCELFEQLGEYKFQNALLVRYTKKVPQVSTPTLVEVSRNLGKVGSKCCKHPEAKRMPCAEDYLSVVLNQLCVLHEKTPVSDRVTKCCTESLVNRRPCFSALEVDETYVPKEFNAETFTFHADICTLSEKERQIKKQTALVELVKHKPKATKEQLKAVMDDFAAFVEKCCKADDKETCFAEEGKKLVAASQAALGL

SMILES: CCn1cc(-c2csc(N)n2)c(=O)c2cc(F)c(N3CCN(C/C(C)=N/OC)CC3)cc21
- MIC [1]: 4.36 µM
- Activity [2]: inactive
- MIC [3]: 17 µM (≈ 7.8 µg/mL)
- Activity [4]: Active
- viability at 24 h [5]: > 75%
- Ratio [6]: 5
- KSV [7]: 1.79 ×10⁵ L/mol
- deltaG [8]: -6.4904 kcal/mol
- MIC [9]: 70 µM (≈ 32.1 µg/mL)
- MIC [10]: 17.4 µM
- KSV [11]: 1.57 ×10⁵ L/mol
- deltaG [12]: -6.4725 kcal/mol
- deltaG [13]: -6.5084 kcal/mol
- K [14]: 2.51 ×10⁴ L/mol
- MIC [15]: 17 µM (≈ 7.8 µg/mL)
- MIC [16]: 9 µM (≈ 4.13 µg/mL)
- MIC [17]: 70 µM (≈ 32.1 µg/mL)
- fractional inhibitory concentration index (FICI) [18]: 0.5
- MIC [19]: 140 µM (≈ 64.2 µg/mL)
- Kb [20]: 1.44 ×10⁵ L/mol
- MIC [21]: 2.18 µM
- Activity [22]: Active
- Ratio [23]: 2
- MIC [24]: 70 µM (≈ 32.1 µg/mL)
- MIC [25]: 70 µM (≈ 32.1 µg/mL)
- MIC [26]: 70 µM (≈ 32.1 µg/mL)
- MIC [27]: 279 µM (≈ 128 µg/mL)
- MIC [28]: 70 µM (≈ 32.1 µg/mL)
- Activity [29]: Active
- deltaH [30]: -6.9355 kcal/mol
- Kq [31]: 2.95 ×10¹³ L/mol/s
- MIC [32]: 8.72 µM
- fold change (FC) [33]: inactive
- KSV [34]: 1.89 ×10⁵ L/mol
- Kb [35]: 1.81 ×10⁵ L/mol
- MIC [36]: 35 µM (≈ 16 µg/mL)
- MIC [37]: 35 µM (≈ 16 µg/mL)
- MIC [38]: 8.72 µM
- fractional inhibitory concentration index (FICI) [39]: 0.625
- Kq [40]: 2.45 ×10¹³ L/mol/s
- Kq [41]: 2.8 ×10¹³ L/mol/s
- MIC [42]: 35 µM (≈ 16 µg/mL)
- MIC [43]: 70 µM (≈ 32.1 µg/mL)
- deltaS [44]: -6.247 J/mol.K
- MIC [45]: 35 µM (≈ 16 µg/mL)
- viability at 24 h [46]: > 75%
- fractional inhibitory concentration index (FICI) [47]: 1.25
- Kb [48]: 1.63 ×10⁵ L/mol
- fractional inhibitory concentration index (FICI) [49]: 0.281

SMILES: C=CC1=C(C(=O)O)N2C(=O)[C@@H](NC(=O)/C(=N\OCC(=O)O)c3csc(N)n3)[C@H]2SC1 [CEFIXIME]
- MIC [50]: 3.94 µM
- MIC [51]: 3.26 µM
- MIC [52]: 26.1 µM
- MIC [53]: 7.88 µM
- MIC [54]: 7.88 µM
